Each structure is given as a SMILES string. Activity calls are given as the source filed them. The rule behind the calls is not given here.

The inhibition is the change of the read-out against control, counted positive when it falls. As usually defined, the IC50 is the midpoint of a concentration-inhibition curve.

One data set has as its system SARS-CoV-2. Briefly: Antiviral activity against SARS-CoV-2 infected in African green monkey Vero E6 cells assessed as inhibition of viral infection at 10 uM incubated for 1 hrs followed by compound washout and measured after 24 hrs by crystal violet staining based plaque assay relative to control. The format is functional. The settings on record: Severe acute respiratory syndrome coronavirus 2, Vero C1008.
Take `O=C1c2cc(N3CCOCC3)c(Cc3ccccc3)nc2C(c2ccoc2)N1CC1CCCO1` (stereo unspecified): the inhibition at 10 µM worked out at 9.4%.

`O=C1c2cc(N3CCOCC3)c(Cc3ccccc3)nc2C(c2ccco2)N1Cc1ccco1` (stereo unspecified): the inhibition at 10 µM amounted to 19.4%.

For `O=C1c2cc(N3CCOCC3)c(Cc3ccc(O)cc3)nc2C(c2ccco2)N1Cc1ccco1` (stereo unspecified), the inhibition at 10 µM was 77%.

Turning to `O=C1c2cc(N3CCOCC3)c(Cc3ccccc3)nc2C(C2CCCO2)N1Cc1ccco1` (stereo unspecified), the inhibition at 10 µM was determined as 31.9%.

In a further data set the test system is SARS-CoV-2. In words: Antiviral activity against SARS-CoV-2 infected in African green monkey Vero E6 cells assessed as inhibition of viral infection at 10 uM pre-infected with cells for 1 hrs followed by compound addition and measured after 24 hrs by crystal violet staining based plaque reduction assay. It is filed as functional. The note with it: Severe acute respiratory syndrome coronavirus 2. (In general: Plaques are areas of infected cells; plaque reduction assays count them against a control.)
Turning to `O=C1c2cc(N3CCOCC3)c(Cc3ccccc3)nc2C(c2ccoc2)N1CC1CCCO1` (stereo unspecified), the result was inactive.

For the molecule `O=C1c2cc(N3CCOCC3)c(Cc3ccccc3)nc2C(c2ccco2)N1Cc1ccco1` (stereo unspecified), the result was inactive.

For the molecule `O=C1c2cc(N3CCOCC3)c(Cc3ccc(O)cc3)nc2C(c2ccco2)N1Cc1ccco1` (stereo unspecified), the outcome was inactive.

As for `O=C1c2cc(N3CCOCC3)c(Cc3ccccc3)nc2C(C2CCCO2)N1Cc1ccco1` (stereo unspecified), the result was Active.

Staying with this data set, now noted: Severe acute respiratory syndrome coronavirus 2, Vero C1008.
Take `O=C1c2cc(N3CCOCC3)c(Cc3ccccc3)nc2C(c2ccoc2)N1Cc1ccco1` (stereo unspecified): the inhibition at 10 µM is 53%.

System in another data set: not listed separately
Briefly: Cytotoxicity against African green monkey Vero E6 cells assessed as cell viability incubated for 48 hrs by crystal violet staining assay. It is filed as toxicity, cell-based, Vero C1008. The settings on record: African green monkey (Chlorocebus sabaeus).
With `O=C1c2cc(N3CCOCC3)c(Cc3ccccc3)nc2C(c2ccco2)N1CC1CCCO1` (stereo unspecified), the IC50 at 48 h is 76.9 µM.

Take `O=C1c2cc(N3CCOCC3)c(Cc3ccccc3)nc2C(c2ccoc2)N1CC1CCCO1` (stereo unspecified): the IC50 at 48 h was 290 µM.

For the molecule `O=C1c2cc(N3CCOCC3)c(Cc3ccccc3)nc2C(c2ccco2)N1Cc1ccco1` (stereo unspecified), the IC50 at 48 h is 276 µM.

Consider `O=C1c2cc(N3CCOCC3)c(Cc3ccccc3)nc2C(c2ccoc2)N1Cc1ccco1` (stereo unspecified), for which the IC50 at 48 h is 85.1 µM.

Take `O=C1c2cc(N3CCOCC3)c(Cc3ccc(O)cc3)nc2C(c2ccco2)N1Cc1ccco1` (stereo unspecified): the IC50 at 48 h was found to be 153 µM.

As to `O=C1c2cc(N3CCOCC3)c(Cc3ccccc3)nc2C(C2CCCO2)N1Cc1ccco1` (stereo unspecified), the IC50 at 48 h came to 612 µM.

System in the next data set: not listed separately
Briefly: Cytotoxicity against African green monkey Vero E6 cells assessed as cell viability upto 10 uM incubated for 48 hrs by crystal violet staining assay relative to control. The format is toxicity, cell-based, Vero C1008. The settings on record: chlorocebus sabaeus, read-out: Activity. The essentials:
(§1)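 Vero E6 cells were seeded at 25 000 per well 24 h ahead in DMEM with 8% FBS at 37 °C and 5% CO2. Compounds were tested at 0.001–100 μM for 48 h, with a 0.5% DMSO vehicle control. Cells were fixed in formaldehyde and stained with crystal violet, the dye was released with 10% acetic acid, and A590 was read. Viability is relative to untreated medium. IC50 came from polynomial regression.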
Consider `O=C1c2cc(N3CCOCC3)c(Cc3ccccc3)nc2C(c2ccco2)N1CC1CCCO1` (stereo unspecified), for which the viability at 48 h, up to 10 µM is no less than 100%.

In the case of `O=C1c2cc(N3CCOCC3)c(Cc3ccccc3)nc2C(c2ccoc2)N1CC1CCCO1` (stereo unspecified), the viability at 48 h, up to 10 µM was no less than 100%.

In the case of `O=C1c2cc(N3CCOCC3)c(Cc3ccccc3)nc2C(c2ccco2)N1Cc1ccco1` (stereo unspecified), the viability at 48 h, up to 10 µM is no less than 100%.

Take `O=C1c2cc(N3CCOCC3)c(Cc3ccccc3)nc2C(c2ccoc2)N1Cc1ccco1` (stereo unspecified): the viability at 48 h, up to 10 µM was no less than 100%.

With `O=C1c2cc(N3CCOCC3)c(Cc3ccc(O)cc3)nc2C(c2ccco2)N1Cc1ccco1` (stereo unspecified), the viability at 48 h, up to 10 µM is no less than 100%.

For the molecule `O=C1c2cc(N3CCOCC3)c(Cc3ccccc3)nc2C(C2CCCO2)N1Cc1ccco1` (stereo unspecified), the viability at 48 h, up to 10 µM is no less than 100%.

In a further data set the test system is Vero C1008. In words: Cytotoxicity against African green monkey Vero E6 cells assessed as reduction in cell viability at 100 uM incubated for 48 hrs by crystal violet staining assay. It is filed as toxicity, cell-based. The note with it: chlorocebus sabaeus, vero c1008, 48 h. The essentials: as §1
Consider `O=C1c2cc(N3CCOCC3)c(Cc3ccccc3)nc2C(c2ccco2)N1CC1CCCO1` (stereo unspecified), for which the Activity entry was “Toxic”.

As to `O=C1c2cc(N3CCOCC3)c(Cc3ccccc3)nc2C(c2ccoc2)N1CC1CCCO1` (stereo unspecified), the Activity result was “Toxic”.

In the case of `O=C1c2cc(N3CCOCC3)c(Cc3ccccc3)nc2C(c2ccco2)N1Cc1ccco1` (stereo unspecified), the Activity result is given as “Toxic”.

Take `O=C1c2cc(N3CCOCC3)c(Cc3ccccc3)nc2C(c2ccoc2)N1Cc1ccco1` (stereo unspecified): the Activity result is “Toxic”.

In the case of `O=C1c2cc(N3CCOCC3)c(Cc3ccc(O)cc3)nc2C(c2ccco2)N1Cc1ccco1` (stereo unspecified), the Activity entry is reported as “Toxic”.

The values are drawn from ChEMBL document CHEMBL5230165, “Synthesis of bis-furyl-pyrrolo[3,4-b]pyridin-5-ones via Ugi-Zhu reaction and in vitro activity assays against human SARS-CoV-2 and in silico studies on its main proteins” (RSC Med Chem, 2023).
